An excerpt weighted towards active compounds, which were near 5.1% of everything screened.
STAT3 activator: IL-6 driven STAT3 reporter potentiators, primary screen, U3A cells, luciferase, luminescence, MLSCN library. activation (% of control), % at 5.6 µM. actives 0.91% (n = 190,000). IL-6 STAT3-luciferase reporter; 100% = signal with IL-6 EC80 alone;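 active = activation above the screen-wide mean of compound activation plus 3 SD, cut at about 130% in these data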;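 also: 0% = background luminescence of wells with medium and substrate only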
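Material: human U3A cells carrying STAT3-luciferase construct. Measured by: reporter luminescence signal. Timing: compound 1 h, then IL-6 6 h at 37 °C.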
STAT1 inh-1: STAT1 signaling inhibitors, primary screen, cell-based, HTS, luciferase reporter. NIH 3T3 STAT1-luciferase reporter, IFN-gamma, luminescence. inhibition, % at 5.5 µM. actives 0.35% (n = 200,000). AID 920, 2007;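 active = inhibition above a set limit, the mean inhibition across all tested compounds plus 3 SD, cut at about 34% in these data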;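 also: 0% = IFN-gamma with DMSO and 100% = IFN-gamma with 300 µM nifuroxazide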
NF-kB neuron act: activators of NF-kB expression in neurons, primary screen, cell-based, HTS; human neuronal cells, NF-kB reporter expression; hits give high values; actives 1.6% (n = 190,000); fold change at 12.5 µM; in the data active = fold change above about 3.3
STAT1 activator: STAT1 signaling activators, primary screen, cell-based, HTS, luciferase reporter | NIH 3T3 STAT1-luciferase reporter, IFN-gamma, luminescence; 100% = IFN-gamma alone, no compound | activation (% of control), % at 5.5 µM | actives 2.6% (n = 200,000) | AID 932, 2007;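 active = activation above the screen-wide mean activation plus 3 SD, cut at about 130% in these data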;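 also: raw ratio to IFN-gamma control signal so 100% means no change and 0% no light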
APP 5'UTR act: activators of APP 5'UTR luciferase reporter, primary screen, SH-SY5Y cells; SH-SY5Y APP 5'UTR luciferase reporter, luminescence; zero percent = DMSO vehicle wells; activation, % at 2 µM; actives 1% (n = 190,000);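 active = activation above a set limit, based on mean plus 3 SD of controls, cut at about 140% in these data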
STAT3 blocker: IL-6 driven STAT3 reporter inhibitors, primary screen, U3A cells, luciferase, luminescence, MLSCN library; inhibition, % at 5.5 µM; IL-6 STAT3-luciferase reporter; host cell line lacks STAT1; actives 0.89% (n = 190,000);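 active = inhibition above the mean inhibition across all screened compounds plus 3 SD, cut at about 44% in these data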;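 also: 0% = DMSO only wells and 100% = 100 µM nifuroxazide control wells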
STAT1 inh-2: STAT1 signaling inhibitors, confirmation, cell-based, HTS, luciferase reporter; shares compounds with STAT1 inh-1; inhibition, % at 5.5 µM; NIH 3T3 STAT1-luciferase reporter, IFN-gamma, luminescence; actives 55% (n = 200);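 active = triplicate mean inhibition exceeding the hit cutoff computed for the primary STAT1 screen, cut at about 35% in these data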;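 also: 0% = DMSO with IFN-gamma and 100% = 300 µM nifuroxazide with IFN-gamma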
NFkB inh STAT1ct: NF-kB reporter inhibitors, TNF-alpha stimulated, counter-screen for STAT1 inhibitor project, cell-based, HEK293T, luciferase luminescence; AID 1303, 2008; shares compounds with STAT1 inh-1; actives 30% (n = 200); TNF-alpha induced; inhibition, % at 5.7 µM;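 active = inhibition above the mean of solvent-only control wells plus 3 SD of those wells, cut at about 15% in these data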;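 also: 0% = DMSO with TNF-alpha and 100% = MG-132 control with TNF-alpha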
STAT3 inh STAT1c: STAT3 reporter inhibition by STAT1 hits, counter-screen for STAT1 inhibitor project, U3A cells, luciferase, luminescence, triplicate. actives 20% (n = 200). IL-6 STAT3 luciferase reporter; cells lacking STAT1. inhibition, % at 5.7 µM. shares compounds with STAT1 inh-1;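 active = inhibition above the mean of solvent-only control wells plus 3 SD, set per campaign, cut at about 25% in these data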;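 also: 0% = IL-6 plus DMSO and 100% = IL-6 plus nifuroxazide control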
* hit, by the source's call; x = no result shown.

SMILES | STAT3 activator | STAT1 inh-1 | NF-kB neuron act | STAT1 activator | APP 5'UTR act | STAT3 blocker | STAT1 inh-2 | NFkB inh STAT1ct | STAT3 inh STAT1c
Cc1cccc(/C=C(\c2nc3ccccc3[nH]2)S(=O)(=O)c2ccccc2)c1 | 95 | 38* | 1.5 | 65 | -12 | 9 | 47* | 5 | 18
CCOC(=O)N1CCN(C(=S)NC(=O)c2cc(Br)ccc2Cl)CC1 | 96 | 44* | 0.95 | 58 | 16 | 7 | 20 | -8 | 0
CSc1nc(O)c(C2OC(=O)c3ccccc32)c(=O)[nH]1 (stereo not drawn) | 96 | 4 | 1.3 | 96 | -2 | 9 | x | x | x
NS(=O)(=O)c1ccc(CCNC(=O)c2ccc(C#CC3(O)CCCCC3)cc2)cc1 | 87 | 52* | 0.32 | 52 | 1 | 17 | -16 | 8 | -30
CCOC(=O)N1CCN(C(=O)CCn2c(=S)[nH]c3ccsc3c2=O)CC1 | 91 | 48* | 0.89 | 55 | -2 | 13 | 19 | -4 | -1
O=C1CCC/C1=C/Nc1ccc2c(c1)OCO2 | 108 | -21 | 0.9 | 118 | 13 | -5 | x | x | x
CCOC(=O)c1ccc(NC(=O)COC)cc1 | 113 | -6 | 1.7 | 106 | 18 | -11 | x | x | x
COc1ccccc1-c1cc(C(F)(F)F)nc(S(=O)(=O)CCCC(=O)N2CCOCC2)n1 | 98 | 43* | 1.4 | 61 | 4 | 6 | 44* | 1 | 7
Cc1nc2ccccc2n1CC(=O)OCC(=O)NCc1ccccc1 | 101 | 2 | 1.1 | 97 | 12 | 4 | x | x | x
Cn1nnnc1SCc1ccc(C(=O)Nc2ccccc2F)cc1 | 93 | -7 | 1.5 | 106 | 44 | 18 | x | x | x
Cc1c(C(=O)Nc2cccc(Cl)c2)c2ccccn2c1CCc1ccncc1 | 99 | 35* | 0.9 | 68 | 10 | 6 | 23 | -9 | -5
CCOC(=O)C(C)N1N=C(/C=C/c2ccc(C)cc2)CCC1=O (stereo not drawn) | 103 | -1 | 1.2 | 101 | 7 | 2 | x | x | x
COc1cc(-n2ccnc2SC)c(Cl)cc1Cl | 93 | 2 | 1 | 98 | 4 | 16 | x | x | x
COc1cccc(-n2nnnc2S(C)(=O)=O)c1 | 90 | 35* | 1.1 | 66 | -4 | 12 | 44* | 9 | -48
O=C(Nc1nc(-c2ccccn2)cs1)c1ccco1 | 101 | -14 | 1.9 | 111 | -32 | 2 | x | x | x
Cc1sc(-c2ccccn2)nc1OC(=O)c1ccc(F)cc1F | 93 | 74* | 1.2 | 30 | -21 | 14 | 50* | 24* | -11
CCC(=O)N/N=c1/sc2ccccc2n1C | 107 | -3 | 1.1 | 102 | -4 | -4 | x | x | x
Fc1ccc(-n2nnc(-c3cnc4ccccc4c3)n2)cc1 | x | 83* | 2.2 | 24 | 98 | x | 21 | 76* | 78*
CS(=O)(=O)c1nc(-c2ccccc2)cc(C(F)(F)F)n1 | 101 | 36* | 0.94 | 67 | -62 | 6 | 47* | -3 | 2
CCN(CC)C(=O)CN1C(=O)NC2(CCc3ccccc3C2)C1=O (stereo not drawn) | 95 | -5 | 1.1 | 104 | -12 | 8 | x | x | x
CCC(C)NC(=O)Cn1nc([N+](=O)[O-])c(Cl)c1C (stereo not drawn) | 108 | -4 | 1.2 | 104 | -4 | -3 | x | x | x
COc1ccc2c(C)cc(N3CCCCCC3)nc2c1 | 101 | 5 | 2.3 | 95 | 7 | 0 | x | x | x
O=C(/C=C/c1cn(-c2ccccc2)nc1-c1cccnc1)N1CCCC1 | 83 | 71* | 0.69 | 34 | -19 | 26 | 55* | 37* | 33*
C#Cc1ccc([C@@H]2C=C(C(=O)OCC=C)O[C@H](OCC)[C@H]2CCCO)cc1 | x | 37* | 0.86 | 67 | -6 | x | 22 | -1 | 2
Cc1ccc(-n2nc(C(=O)O)c3ccccc3c2=O)cc1C | 88 | 54* | 1 | 55 | -5 | 15 | 49* | 2 | 8
SMILES | STAT3 activator | STAT1 inh-1 | NF-kB neuron act | STAT1 activator | APP 5'UTR act | STAT3 blocker | STAT1 inh-2 | NFkB inh STAT1ct | STAT3 inh STAT1c
CCCCCCC(=O)N(O)C1CC(=O)N(Cc2ccccc2)C1=O (stereo not drawn) | 83 | 35* | 1.4 | 68 | 0 | 22 | 30 | 11 | 22
Cc1oc2c(c1C(=O)NCc1cccnc1)C(=O)c1ccccc1C2=O | x | 90* | 0.15 | 18 | -95 | x | 98* | 74* | 65*
CCOC(=O)c1[nH]c(C)c(/C(O)=C2\C(=O)C(=O)N(CCN3CCOCC3)C2c2ccco2)c1C (stereo not drawn) | 92 | -8 | 1 | 106 | 5 | 17 | x | x | x
COc1ccc(CCNC(=O)Cn2c(=O)n(-c3ccc(C)c(F)c3)c(=O)c3sccc32)cc1OC | 105 | 52* | 0.77 | 51 | -2 | 4 | 45* | 16* | 19
COc1ccc(NC(=O)N(CCO)Cc2cc3c(C)cc(C)cc3[nH]c2=O)cc1 | 82 | 3 | 0.82 | 97 | 2 | 24 | x | x | x
CCOC(=O)N1CCN(C(=O)c2ccc(NC(=O)c3ccc(C)cc3)cc2)CC1 | 93 | 68* | 0.8 | 37 | -10 | 9 | 61* | 0 | 11
O=C(O)c1cccc(N/N=C/c2cccnc2)c1 | 72 | 40* | 2.4 | 63 | 87 | 38 | 6 | 31* | -9
COc1cccc(N2CC(=O)N(c3cccc(OC)c3)CC2=O)c1 | 100 | -9 | 0.96 | 105 | 0 | 4 | x | x | x
O=C(N/N=C/c1ccc2c(c1)OCO2)c1cc(-c2ccccc2)nc2ccccc12 | 93 | 6 | 1.3 | 94 | -5 | 8 | x | x | x
CCOC(=O)C1=C(CC)Nc2ccccc2N=C1NC(=O)c1ccc(OC)c(S(=O)(=O)N2CCCCC2C)c1 (stereo not drawn) | 107 | 37* | 1.1 | 65 | 17 | -6 | 17 | -2 | -22
CC1=CC(=O)c2ccccc2C1=O | 118 | -7 | 0.87 | 106 | 22 | -18 | x | x | x

Compound activity deposited in PubChem BioAssay by several laboratories.
